# OX1R antag-1: human HCRTR1 antagonism; O43613; CHO/OX1R cells, Fluo-8 calcium fluorescence, orexin A; inhibition, % at 5 µM; 0.43% of 330,000 active; AID 434989;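 active = inhibition above its plate's threshold, mean inhibition of all tested compounds on the plate plus 3 SD, cut at about 37% in these data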;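 note: 0% = orexin A challenge wells and 100% = SB-334867-A antagonist wells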
# GPR7 antagonist: antagonists of human GPR7 (neuropeptides B/W receptor 1) | inhibition, % at 4.4 µM | 1.1% of 290,000 active | GPR7-expressing cells, fluorescence antagonist assay; in the data active = inhibition above about 16%, passing the limit was not always enough;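 note: cells stimulated with the agonist NPW; 0% = agonist with vehicle and 100% = vehicle without agonist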
# Target sequence (P48145 whole entry, looked up): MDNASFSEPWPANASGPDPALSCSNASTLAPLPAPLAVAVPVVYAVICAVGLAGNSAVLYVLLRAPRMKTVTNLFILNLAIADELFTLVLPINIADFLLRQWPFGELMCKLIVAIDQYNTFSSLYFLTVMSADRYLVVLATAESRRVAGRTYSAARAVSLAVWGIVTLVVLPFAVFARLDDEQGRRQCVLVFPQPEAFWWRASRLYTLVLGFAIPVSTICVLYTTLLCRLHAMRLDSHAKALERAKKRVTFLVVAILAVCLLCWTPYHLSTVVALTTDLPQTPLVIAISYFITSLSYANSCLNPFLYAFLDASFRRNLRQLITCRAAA
# TAAR1 ag: human TAAR1 agonism; Q96RJ0; CHO RD-HGA16 TAAR1, Fluo-8 calcium fluorescence; vehicle wells 0%, saturating PEA agonist 100%; activation, % at 3 µM; 0.99% of 360,000 active;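 active = activation above the mean activation of all test compounds in the run plus 3 SD, cut at about 38% in these data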
# Target sequence (Q96RJ0 whole entry, looked up): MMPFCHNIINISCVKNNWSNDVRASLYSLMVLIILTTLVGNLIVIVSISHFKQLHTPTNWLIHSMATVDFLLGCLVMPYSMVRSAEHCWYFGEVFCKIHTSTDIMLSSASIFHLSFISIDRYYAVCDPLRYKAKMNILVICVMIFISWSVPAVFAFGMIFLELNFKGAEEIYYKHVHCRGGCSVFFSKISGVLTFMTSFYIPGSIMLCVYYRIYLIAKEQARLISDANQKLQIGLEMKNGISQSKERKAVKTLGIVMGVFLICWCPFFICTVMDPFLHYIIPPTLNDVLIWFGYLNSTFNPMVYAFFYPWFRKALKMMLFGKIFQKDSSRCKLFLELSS
#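 Signal – calcium-sensitive Fluo-8 signal, excitation 470-495, emission 515-575 nm · System – RD-HGA16 (CHO) cells co-expressing Gα16 and hTAAR1 · Incubation – 17-24 h seeding, 75 min 37 °C dye, 30 min RT · Compound dosing – 3 µM single concentration · Repeats – no replicates (n 1)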
# OX1R antag-2: blocks the human orexin 1 receptor; O43613; OX1R-expressing cells, FRET antagonist read-out; inhibition, % at 6.6 µM; 1.8% of 330,000 active; in the data active = inhibition mostly above about 38%, no sharp cut-off; inactive = mostly below about 40%;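 note: 0% = agonist challenge alone and 100% = reference antagonist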
# CHO parental Ca: counter-screen: ATP calcium response change in parental CHO cells. parental CHO-K1, ATP-induced calcium, Fluo-8 fluorescence. inhibition, % at 5.6 µM. 0.63% of 330,000 active;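 active = inhibition above that plate's mean sample inhibition plus 3 SD, cut at about 26% in these data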;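 note: 0% = ATP-challenged DMSO wells and 100% = DMSO wells without ATP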
#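 Assay system: untransfected parental CHO cell line. Also added: ATP agonist challenge. Dosing: one dose, 5.6 µM nominal. Measured by: Fluo-8 fluorescence. Read-out: % inhibition. Benchmarks: ATP wells versus no-ATP DMSO wells. Repeats: no replicates.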
# TAAR1 antag: human TAAR1 antagonism. Q96RJ0. CHO RD-HGA16 TAAR1, Fluo-8 calcium fluorescence, antagonist. inhibition, % at 3 µM. 1.5% of 360,000 active. AID 624466;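 active = inhibition above a per-plate cutoff, the mean inhibition of test compounds on that plate plus 3 SD, cut at about 49% in these data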;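 note: 0% = DMSO plus EC80 beta-PEA response and 100% = DMSO alone without agonist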
#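 test system = CHO RD-HGA16 cells bearing hTAAR1 | replication = singlicate | controls = DMSO-only wells and EC80 β-PEA-stimulated wells | reagent = EC80 β-phenethylamine stimulus | read-out basis = percent inhibition of PEA-evoked calcium signal, max/basal emission ratio | schedule = seeding 17-24 h prior, 75-min 37 °C, 30-min RT dye loading | signal = kinetic Fluo-8 calcium fluorescence measurement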
# Active calls of the source: *; x = no result given; ! = not active in a repeat. Sampled rows, rich in hits. Any-hit rate of the full collection: about 4.6%.
SMILES,OX1R antag-1,GPR7 antagonist,TAAR1 ag,OX1R antag-2,CHO parental Ca,TAAR1 antag
c1ccc(Nc2nc3ccccc3n3cnnc23)cc1,5,-10,-2,59*,-2,1
CON(c1nc(N(C)C)nc(N(C)C)n1)S(=O)(=O)c1ccccc1Cl,1,-7,-2,31*,-6,-1
CCOC(=O)c1c(CN2CCN(C)CC2)n(C)c2cc(Br)c(OC)cc12,-23,19*,8,7,-19,5
Cc1c(C(=O)NNC(=O)c2ccccc2O)oc2ccc(Br)cc12,-3,x,4,8,64*,-4
O=C(Nc1ccc(Cl)c(Cl)c1)Nc1nccs1,25,-1,43*,18,22,-1
O=C(NCCc1ccccc1)C1CCN(C(=O)N2CCOc3ccccc32)CC1,-13,4,18,7,-7,-15
O=C(O)COCC(=O)N1CCN(c2cc(C(F)(F)F)nc3ccccc23)CC1,10,-11,10,-5,-6,-27
COc1cc(/C=C/C(=O)OCC(=O)c2ccc(OC(F)F)cc2)ccc1O,27,x,30,24,9,61*
CCCn1c(SCC(=O)N2N=C3/C(=C/c4ccc(OC)cc4)CCCC3C2c2ccc(OC)cc2)n[nH]c1=O (centres undefined),11,20*,49*,-14,13,50*
COc1cccc(-c2cc(C(=O)Nc3cccc(O)c3)no2)c1,15,-11,8,71*,-6,34
COc1cc(NC(=O)Nc2cccn3nc(COCCO)nc23)cc(OC)c1OC,x,x,2,x,x,-6
CCC(C)(C)n1nnnc1CN(Cc1cccs1)Cc1cc2cc(OC)ccc2[nH]c1=O,-26,x,31,28,-39,43
Cc1nc(C(F)(F)F)ccc1C(=O)N1CCC(C)(C(=O)NS(=O)(=O)C2CC2)C1 (centres undefined),x,x,0,x,x,-10
COC(=O)c1ccc(C2N=C(c3cccs3)CC(c3ccccc3O)N2)cc1 (centres undefined),4,-2,9,72*,42*,-13
O=C(Nc1cc(Sc2ccccn2)cc([N+](=O)[O-])c1)c1cccc(Cl)c1,-1,5,4,37,-5,19
CCC1CCCCN1C(=O)COC(=O)COc1ccc(Br)cc1 (centres undefined),5,x,11,9,-5,19
Cc1nn(-c2ccccc2)nc1C(=O)Nc1nnc(C(F)(F)F)s1,0,-12,4,41*,-3,-13
CCc1cccc(C)c1N=Cc1c(O)c2ccccc2oc1=O,-4,7,0,54*,-1,2
N#CC1=C(N)Nc2ncnn2C1c1ccc([N+](=O)[O-])cc1 (centres undefined),-30,-9,2,69*,5,-2
CCCC(=O)NC(=S)Nc1cccc(NC(=O)c2ccc(Cl)cc2Cl)c1,9,-8,11,27,4,56*
C/C(=N\NC(=O)c1cc(O)ccc1O)c1cccc(NC(=O)c2cccc(Cl)c2)c1,-8,-14,19,20,-11,45
COC(=O)c1ccc(CSc2nnc(NC(C)C)s2)o1,-27,-4,3,11,-3,10
CC(=O)NNC(=O)c1cc2sccc2s1,-10,-6,0,9,7,-12
C[C@H](CO)N1C[C@H](C)[C@@H](CN(C)S(=O)(=O)c2ccc(F)cc2)Oc2ccc(NC(=O)C3CCCCC3)cc2C1=O,-39,x,8,8,-20,13
O=C1c2ccccc2C(=O)c2c(O)c(O)cc(O)c21,0,x,-2,28*,-2,1
SMILES,OX1R antag-1,GPR7 antagonist,TAAR1 ag,OX1R antag-2,CHO parental Ca,TAAR1 antag
CN(CCc1ccccn1)C(=S)Nc1ccc(Cl)c(Cl)c1,-28,-2,31,24,-29,0
CCOc1ccccc1NC(=O)C(OC(=O)c1ccccc1O)c1ccccc1 (centres undefined),-17,-1,1,10,-21,8
CCCN(CC(=O)Nc1ccccc1C)C(=O)c1ccc(COc2ccccc2)cc1,-25,5,4,27,-18,47
O=C(CSc1nc2ccccc2c(=O)[nH]1)Nc1ccc(C(=O)O)cc1,4,20*,1,7,-3,-20
CC(c1nc2ccccc2c(=O)[nH]1)N1CCN(S(=O)(=O)c2ccc(F)c(Cl)c2)CC1 (centres undefined),x,x,5,x,x,37
CCOc1ccc(NC(=O)CN(C)C(=O)c2cc(C)nc3ccccc23)cc1OCC,-23,x,2,1,-9,10
Cc1ccc(C(=O)Nc2ccncc2)cc1[N+](=O)[O-],11,-5,8,14,0,-1
O=C(Nc1cccnc1)C1CCCN1S(=O)(=O)c1ccc(Cl)c(Cl)c1 (centres undefined),1,-3,11,63*,-15,-18
COc1cc(/C=N/NC(=O)c2cc3ccccc3[nH]2)ccc1O,16,10,5,46*,-7,19
CC(c1ccco1)N(C(=O)c1ccccc1NS(=O)(=O)c1ccc(Cl)cc1)c1ccccn1 (centres undefined),-3,-3,5,32,-12,-3
CCN1/C(=C/C=C/c2oc3ccc(-c4ccccc4)cc3[n+]2CC)Oc2ccc(-c3ccccc3)cc21,105*,98*,531*,34,101*,105*
O=[N+]([O-])c1ccc2nc(-c3ccc(Cl)cc3)[nH]c2c1,12,24*,35,25,20,21
COc1cc2c(cc1NC(=O)C(c1ccccc1)c1ccccc1)CCCC2,36,-7,10,21,32*,16
Clc1nssc1=Nc1ccc(Br)cc1,x,-8,42*,x,x,32
O=C1c2cc(Cl)ccc2OC2(CCNCC2)C12CC(c1ccccc1)=NO2 (centres undefined),-2,x,43*,32,3,39
CCCSc1nc(C)cc(C)c1S(=O)(=O)c1ccccc1C,54*,-11,16,34,28,30
CS(=O)(=O)Nc1cccc(C2=NN(C(=O)c3ccc(F)cc3)C(c3cccs3)C2)c1 (centres undefined),-7,12,7,-6,2,-2
CCOc1ccccc1NC(=O)C(OC(=O)c1ccccc1)c1ccccc1 (centres undefined),0,-6,7,18,53*,11
CCCCCCCCN1C(=O)[C@H](CC(=O)NCc2cccc3ccccc23)C[C@@]2(C(=O)OCC)CCCC=C12,x,x,1,x,x,-9
Cc1ccc(S(=O)(=O)N2CC3(O)CN(C(=O)OC(C)C)N(C(=O)OC(C)C)CC3(OC(=O)NC3CCCC3)C2)cc1 (centres undefined),x,x,6,x,x,49*
Cc1[nH]c2ccccc2c1CCNC(=O)c1ccc2c(c1[N+](=O)[O-])C(=O)c1ccccc1C2=O,-8,-7,-3,71*,-6,12
CCOc1ccc(N2C(=O)CC(NCCc3c[nH]c4ccccc34)C2=O)cc1 (centres undefined),14,-1,8,61*,-7,-1
CCCCN1CC(COCc2ccccc2)Oc2cccc(Oc3ccc(SC)c(C)c3)c2S1(=O)=O (centres undefined),x,x,1,x,x,16
Cc1cc(NC(=O)c2cc([N+](=O)[O-])cc([N+](=O)[O-])c2)no1,-22,-9,1,57*,-9,-29
